Assays:
U87-MG cells [1] = test: MTT; assay type: cell-based, human; details: for IC50: read-out: IC50,dark, 4 h incubation in dark, dark 20 min, then 16 h dark
In short: (§1)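 In an MTT assay, cells were incubated with test compound in the dark for 4 h. They were then kept dark or irradiated at 450 nm (10 mW cm−2) for 20 min, and held a further 16 h in the dark. IC50 values were obtained under dark and light conditions, and the phototoxicity index was taken as IC50,dark/IC50,light.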

MCF-7 cells [2] = test: MTT; assay type: cell-based; details: for IC50: read-out: IC50,dark, 4 h incubation in dark, dark 20 min, then 16 h dark
In short: as §1

HEK293 cells [3] = test: MTT; assay type: cell-based; details: for IC50: read-out: IC50,dark, 4 h incubation in dark, dark 20 min, then 16 h dark
In short: as §1

Photophysical = assay type: physicochemical; details: for λem: λex = 350 nm; for τo: λex = 375 nm
[4] = Singlet oxygen quantum yield with 1,3-diphenylisobenzofuran as scavenger; assay type: physicochemical; details: aerated CH3CN, 298 K, λex = 450 nm
[5] = Emission response upon photoirradiation at 450 nm; assay type: physicochemical; details: for Emission lifetime τ after photoirradiation / λem after photoirradiation: 10 μM, aerated PBS/DMSO (9:1), 450 nm (10 mW cm−2) 20 min; for λem after photoirradiation: λex = 350 nm
In short: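 Test compound (10 μM) in aerated PBS/DMSO (9:1, v/v) was irradiated at 450 nm (10 mW cm−2) for 20 min at 298 K. Photoproducts were followed by RP-HPLC and identified by ESI-MS. Emission was recorded before and after irradiation (λex 350 nm), and I/Io was taken as the ratio of these intensities. Lifetimes were measured at emission maxima (λex 375 nm).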

[6] = Phosphorogenic response towards BCN-OH; assay type: physicochemical; details: 10 μM, BCN-OH 500 μM, aerated PBS/DMSO (9:1), dark 16 h; for λem after incubation with BCN-OH: λex = 350 nm
In short: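 Test compound (10 μM) was incubated with excess BCN-OH (500 μM) in aerated PBS/DMSO (9:1, v/v) at 298 K in the dark for 16 h. Emission was recorded with λex 350 nm, and I/Io was taken as intensity with versus without BCN-OH. Lifetimes were measured at emission maxima (λex 375 nm).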

U87-MG cells [7] = test: Cellular uptake by ICP-MS; assay type: cell-based, human; details: 5 µM, 4 h, 37°C
MCF-7 cells [8] = test: Cellular uptake by ICP-MS; assay type: cell-based; details: 5 µM, 4 h, 37°C
HEK293 cells [9] = test: Cellular uptake by ICP-MS; assay type: cell-based; details: 5 µM, 4 h, 37°C
U87-MG cells [10] = test: Annexin V/propidium iodide flow cytometry; assay type: cell-based, human; details: 1 μM, 4 h, photoirradiation at 450 nm (10 mW cm−2) 20 min
In short: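 Cells were pretreated with test compound (1 μM, 4 h), then kept unirradiated or continuously irradiated at 450 nm (10 mW cm−2) for 20 min. They were stained for 15 min with Alexa Fluor 647–Annexin V (λex 638 nm) and propidium iodide (100 μg mL−1 stock; λex 561 nm). Analysis was by flow cytometry.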

U87-MG cells [11] = test: Cellular uptake mechanism studies; assay type: cell-based, human; details: 20 µM, 1 h
U87-MG cells [12] = test: Cell death mechanism studies by LSCM; assay type: cell-based, human; details: 5 μM, 4 h
In short: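 For mitochondrial membrane potential, live cells were pretreated with test compound (5 μM, 4 h), then left unirradiated or irradiated at 450 nm (10 mW cm−2) for 20 min. They were stained with rhodamine 123 (5 μM, 15 min) and imaged by confocal microscopy (λex 488 nm, λem 500–550 nm).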

[13] = potassium phosphate buffer (50 mM, pH 7.4)/CH3CN (1:1), 298 K
[14] = + RGD peptide pretreatment (50 µM, 30 min)

PI (IC50,dark/IC50,light) (U87-MG cells [1]) | IC50 (U87-MG cells [1]) | PI (IC50,dark/IC50,light) (MCF-7 cells [2]) | IC50 (MCF-7 cells [2]) | λem (Photophysical; CH3CN, 298 K) | τo (Photophysical; CH3CN, 298 K) | τo (Photophysical; EtOH/MeOH (4:1) glass, 77 K) | Φem (Photophysical; [13]) | λem (Photophysical; [13]) | τo (Photophysical; [13]) | 1O2 quantum yield (ΦΔ) [4] | Substance | PI (IC50,dark/IC50,light) (HEK293 cells [3]) | IC50 (HEK293 cells [3]) | Emission lifetime τ after photoirradiation [5] | λem after photoirradiation [5] | Emission lifetime τ after incubation with BCN-OH [6] | λem after incubation with BCN-OH [6] | also measured
138 | 11 ± 1 µM | 150 | 15 ± 1 µM | 631 nm | 0.60 μs | 4.38 μs | 0.002 | 650 nm | 0.18 μs | 0.60 | [Ir(pqe)2(bpy-CONH-S-Tz-S-Et)](PF6) [complex 2] | 133 | 12 ± 1 µM | 0.29 μs | 648 nm | 0.37 μs | 631 nm | 
135 | 2.7 ± 0.1 µM | 125 | 2.5 ± 0.1 µM | 634 nm | 0.69 μs | 4.79 μs | 0.02 | 648 nm | 0.35 μs | 0.81 | [Ir(pqe)2(bpy-CONH-SCN)](PF6) [complex 3] | 88 | 3.5 ± 0.2 µM |  |  |  |  | 

More lines, now with the values behind:

Substance | PI (IC50,dark/IC50,light) (U87-MG cells [1]) | IC50 (U87-MG cells [1]) | PI (IC50,dark/IC50,light) (MCF-7 cells [2]) | IC50 (MCF-7 cells [2]) | λem (Photophysical; CH3CN, 298 K) | τo (Photophysical; CH3CN, 298 K) | τo (Photophysical; EtOH/MeOH (4:1) glass, 77 K) | Φem (Photophysical; [13]) | λem (Photophysical; [13]) | τo (Photophysical; [13]) | 1O2 quantum yield (ΦΔ) [4] | PI (IC50,dark/IC50,light) (HEK293 cells [3]) | IC50 (HEK293 cells [3]) | Emission lifetime τ after photoirradiation [5] | λem after photoirradiation [5] | Emission lifetime τ after incubation with BCN-OH [6] | λem after incubation with BCN-OH [6] | also measured
[Ir(pqe)2(bpy-CONH2)](PF6) [complex 4] | 103 | 4.1 ± 0.2 µM | 105 | 4.2 ± 0.1 µM | 631 nm | 0.67 μs | 4.23 μs | 0.02 | 648 nm | 0.34 μs |  | 100 | 5 ± 0.1 µM |  |  |  |  | 
[Ir(pqe)2(bpy-CONH-S-Tz-Cl)](PF6) [complex 1] |  |  |  |  | 632 nm | 0.68 μs | 4.25 μs | 0.002 | 650 nm | 0.23 μs | 0.55 |  |  |  |  |  |  | 
[Ir(pqe)2(bpy-CONH-S-Tz-S-RGD)](CF3COO) [conjugate 1-RGD] | 325 | 26 ± 1 µM | 236 |  | 631 nm | 0.58 μs | 4.14 μs | 0.001 | 648 nm | 0.19 μs |  | >38 | > 50 µM | 0.26 μs | 648 nm | 0.33 μs | 632 nm | Amount of iridium per average cell (U87-MG cells [7]; [14]): 0.34 fmol; Amount of iridium per average cell (U87-MG cells [7]; − RGD): 0.70 fmol; Amount of iridium per average cell (MCF-7 cells [8]; [14]): 0.25 fmol; Amount of iridium per average cell (MCF-7 cells [8]; − RGD): 0.32 fmol; Amount of iridium per average cell (HEK293 cells [9]; [14]): 0.030 fmol; Amount of iridium per average cell (HEK293 cells [9]; − RGD): 0.032 fmol; Population of apoptotic cells (U87-MG cells [10]): 98.28%; Φem (Photophysical; CH3CN, 298 K): 0.003; Time to complete photodissociation of S,S-tetrazine moiety ([5]; steady-state irradiation at 450 nm, 298 K): 20 min; Cellular uptake efficiency after metabolic or endocytosis inhibitors (U87-MG cells [11]; 2-deoxy-D-glucose and oligomycin, or NH4Cl or chloroquine): substantially reduced; Amount of intracellular iridium at low temperature vs 37 °C (U87-MG cells [11]; 4 °C): significantly decreased; Internalisation after cation transporter inhibitor (U87-MG cells [11]; tetraethylammonium chloride (1 mM) pretreatment): remained unaffected; Intracellular ROS (CM-H2DCFDA emission) (U87-MG cells [12]; 450 nm 20 min vs dark): effective intracellular ROS generation; Mitochondrial membrane potential (rhodamine 123 emission) (U87-MG cells [12]; after 450 nm 20 min vs dark): significantly diminished in intensity

— article PMC12123436 (RSC Chemical Biology, 2025)
